# Assay outcomes: PubChem BioAssay, several laboratories
# UPR XBP1 act = activators of adaptive XBP1 UPR arm, primary screen, cell-based, CHO-XBP1 luciferase reporter, luminescence, uHTS. IRE1-XBP1 UPR activation; percent of tunicamycin response, DMSO as zero. activation, % at 20 µM. 330,000 tested, 0.33% active. AID 463104, 2010;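 active means versus positive control, 20 µM dose yields 30% or more activation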;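 further: 100% = tunicamycin at 10 µg/mL and 0% = DMSO only wells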
#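 Assay system: CHO-XBP1 luciferase reporter cells; Schedule: 6 h treatment, 37 °C; Detection: glow luminescence from Steady-Glo reagent; Benchmarks: high control tunicamycin 10 µg/mL final, low control DMSO vehicle only.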
# aDG glyco act = activators of alpha-DG glycosylation, primary screen, uHTS, Pro5-aDG cells, AlphaScreen; 360,000 tested, 0.22% active; activation, % at 10 µM; alpha-DG glycosylation AlphaScreen (IIH6); 0% Pro5, 100% B10-LARGE cell signal; AID 624168, 2012;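 active means activation of at least 8% versus controls, or a plate z-score of at least 8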;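 further: Pro5 are CHO cells carrying HIG-tagged alpha-DG that lacks glycosylation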
# MPTP inh = mitochondrial permeability transition pore inhibitors, primary screen, biochemical, isolated mouse mitochondria, absorbance; AID 602449, 2012; 360,000 tested, 1.4% active; inhibition, % at 10 µM; Ca2+ swelling absorbance, 30 min;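 active means inhibition of 50% or more, scaled per plate between neutral and stimulator controls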;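 further: 0% = DMSO wells given calcium and 100% = 1 mM EGTA wells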
# UPR CHOP act = activators of apoptotic CHOP UPR arm, primary screen, cell-based, CHO-CHOP luciferase reporter, luminescence, uHTS. 330,000 tested, 0.34% active. UPR activation; percent of tunicamycin response over DMSO baseline. activation, % at 10 µM;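 active means at 10 µM dose, activation of 40% or more, normalized to positive control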;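 further: 100% = tunicamycin at 10 µg/mL and 0% = DMSO alone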
#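 Material: CHO-CHOP cells, stable luciferase reporter of PERK-eIF2a-CHOP signalling; quantity: 500 reporter cells seeded per well; buffer or medium: F12 medium containing 10% fetal bovine serum; compound: one dose, 10 µM in 0.5% DMSO; incubation: 6 h compound treatment, 37 °C; measured by: Steady-Glo luciferase luminescence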
# CHOP inh = inhibitors of CHOP promoter induction, primary screen, cell-based, unfolded protein response, luciferase reporter. CHO-K1 CHOP-promoter luciferase, tunicamycin-induced, 15-18 h. inhibition, % at 10 µM. 220,000 tested, 3.8% active;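 active means compounds that reduced the stress-induced luciferase reporter signal by more than about 70% of percent inhibition, limit read from the data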;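 further: 0% = tunicamycin plus vehicle and 100% = wells without tunicamycin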
# NR3A LBD binder = binders of NR3A ligand-binding domain, primary screen, biophysical, differential scanning fluorimetry, uHTS; Glutamate receptor ionotropic, NMDA 3A (GRIN3A) ligand-binding domain; NR3A LBD differential scanning fluorimetry, Tm shift; 0% = protein alone, 100% = glycine-bound protein; Tm shift relative to glycine control, % at 25 µM; 340,000 tested, 2.5% active; AID 1259313, 2017;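 active means melting temperature shift of at least 10% of the positive control shift, at one fixed dose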
# CHOP UPR conf = activators of apoptotic CHOP UPR arm, confirmation, cell-based, CHO-CHOP luciferase reporter, single concentration | shares compounds with UPR CHOP act | CHO-CHOP cells, CHOP-luciferase reporter luminescence; percent of tunicamycin response, DMSO as zero | activation, % at 10 µM | 1,000 tested, 64% active; in the data active means activation above about 33%;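 further: 0% = DMSO wells and 100% = tunicamycin 10 µg/mL wells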
# UPR XBP1 confirm = IRE1-XBP1 UPR arm activators, confirmation, cell-based, CHO-XBP1 luciferase reporter, luminescence, single concentration. AID 485299, 2010. 1,000 tested, 63% active. shares compounds with UPR XBP1 act. activation, % at 20 µM;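 active means reporter signal at least 30% of the positive control's activation in two or more of four replicate wells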;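 further: plate controls were DMSO negative control for no effect and tunicamycin 10 µg/mL positive control for full effect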
# Active calls of the source: *; . = no result given. An excerpt weighted towards active compounds, which were near 5.6% of everything screened.
SMILES,UPR XBP1 act,aDG glyco act,MPTP inh,UPR CHOP act,CHOP inh,NR3A LBD binder,CHOP UPR conf,UPR XBP1 confirm
O=C1Cc2ccccc2C(=O)N1Nc1ccccc1,.,0,-1,.,.,1,.,.
COc1ccc(-c2n(Cc3ccccc3)c3ccccc3[n+]2Cc2ccccc2)cc1,-2,1,43,-2,-2,1,.,.
CCNC(=O)C(=O)N/N=C/c1cc([N+](=O)[O-])ccc1O,0,0,-22,0,50,-3,.,.
Cn1c(=O)c2c(SCC(=O)Nc3cccc(F)c3)nc(-c3ccco3)nc2n(C)c1=O,481*,0,-1,158*,.,3,0,4
Cc1cc(C(=O)N/N=C/c2ccc([N+](=O)[O-])cc2)c2ccccc2n1,-2,0,2,-1,-9,6,.,.
Cc1ccc(S(=O)(=O)c2nc(N3CCOCC3)sc2Cl)cc1,0,0,-2,-2,31,-4,.,.
O=C(NCc1ccccc1)c1cc(C2COCCN2C(=O)C2CC2)on1 (stereo not given),.,0,0,.,.,.,.,.
Cc1[nH]c2ccccc2c1CN1CCC(Cc2ccccc2)CC1,33*,0,7,46*,-70,-1,47*,21
Cc1[nH]c2ccccc2c1CN1CCN(c2ccccn2)CC1,25,0,0,50*,-32,-1,8,.
Cc1cc(NC(=O)c2cc(-c3ccccn3)nc3ccc(Br)cc23)no1,34*,0,1,58*,.,-1,61*,33*
CCc1ccccc1NC(=S)N1CCCCCC1,-2,0,0,0,.,1,.,.
Cn1nc(C(F)(F)F)c(/C=N/OC(=O)c2ccccc2)c1SCc1ccccc1Cl,91*,0,6,52*,2,5,100*,115*
c1ccc(CCSc2nccn2-c2ccccc2)cc1,5,0,-4,1,40,3,.,.
CCOc1cc(/C=N/Nc2cc(C)nc(-n3nc(C)cc3C)n2)ccc1O,48*,0,1,86*,-48,2,63*,27
CCC(=O)c1ccc(OCC(=O)NC2(C#N)CCCCC2)cc1,-5,0,11,0,-6,1,.,.
CC(=O)Nc1ccc(S(=O)(=O)N2CCC(c3nnc(-c4ccc(C)cc4)o3)CC2)cc1,-2,0,1,-1,.,3,.,.
CC(=O)N/C(=N\c1nc(C)cc(C)n1)Nc1ccc(Cl)cc1Cl,-3,0,-2,49*,.,-5,0,.
COc1cc(C(=O)Nc2ccc3nc(N4CCN(C)CC4)cc(C)c3c2)cc(OC)c1OC,2,0,1,-3,.,-2,.,.
Oc1ccc(/C=N/Nc2cc(N3CCOCC3)nc(N3CCOCC3)n2)cc1O,59*,0,2,268*,-82,1,100*,42*
N#CC1=C(N)OC2=C(CCC/C2=C/c2ccoc2)C1c1ccoc1 (stereo not given),.,.,.,.,-26,.,.,.
FC(F)(F)c1nnc2c(Sc3ccc(Cl)cc3)nc3ccccc3n12,59*,0,1,84*,71*,-3,127*,55*
CCOC(=O)c1nn(-c2ccc(OCC)cc2)c2nc(-c3ccco3)c(C#N)c(=O)n12,75*,0,2,53*,42,-6,28,52*
O=c1/c(=C/c2ccc(O)cc2)sc2nc3cc(Br)cnc3n12,79*,.,.,63*,-23,.,13,21
Cc1ccc(-c2nc(N/N=C/c3cccc([N+](=O)[O-])c3)c3ccccc3n2)cc1,194*,-1,2,165*,81*,163*,89*,223*
COc1ccc2c(Cl)c(C(=O)N/N=C/c3ccncc3)sc2c1,10,0,0,1,.,-5,.,.
SMILES,UPR XBP1 act,aDG glyco act,MPTP inh,UPR CHOP act,CHOP inh,NR3A LBD binder,CHOP UPR conf,UPR XBP1 confirm
C=CCSC(=C(C#N)C#N)c1cc2c([nH]1)CCCC2,-5,-1,8,43*,63,-3,55*,.
CCOC(=O)c1c(NC(=O)c2cc(-c3ccc(O)cc3)on2)sc(C(C)=O)c1C,84*,0,1,78*,35,0,24,43*
COc1ccc(CNC(=O)C[C@H]2C[C@H](C(=O)N3CCCCC3)[C@@]3(CCc4ccccc4)c4[nH]c5ccc(Cl)cc5c4CCN3C2=O)cc1OC,7,0,-3,9,.,-4,.,.
Cc1ccc(NS(=O)(=O)c2ccc(-n3cccn3)cc2)cc1C,-3,0,2,1,.,-10,.,.
CCCCn1c(-c2csc3c2CCCC3)n[nH]c1=S,2,.,.,0,12,-1,.,.
Cc1ccc(C(=O)CSc2nc(N)cc(=O)[nH]2)cc1C,-2,0,-1,.,.,0,-1,.
COc1ccc(NC(=O)c2cc3n(n2)C(C(F)(F)F)CC(c2ccco2)N3)cc1 (stereo not given),-2,0,0,1,48,-1,.,.
COc1ccc(-n2c(C)cc(C(=O)CCl)c2C)cc1,42*,0,-4,564*,-121,-2,417*,31*
CC(C)CC(=O)/C(=C/c1ccc(N(C)C)cc1)n1cncn1,-1,0,1,0,.,0,.,.
COc1cccc(NC(=O)C2(C)CCN2C(=O)CCc2ccc(Cl)cc2Cl)c1 (stereo not given),.,0,0,.,.,.,.,.
COc1ccc(C=O)cc1CN1CCCN(Cc2ccccc2F)S1(=O)=O,0,0,1,-1,.,2,.,.
CCOC(=O)c1sc(NC(=S)NC(=O)c2ccccc2)c(C(=O)OCC)c1C,51*,0,2,51*,77*,-2,98*,114*
CCc1ccc2[nH]c(=O)c(CN(Cc3ccc(F)cc3)C(c3nnnn3CCN3CCOCC3)C(C)C)cc2c1 (stereo not given),38*,0,5,55*,24,-6,-2,0
COc1cc(C(=O)Nc2nc(-c3ccc(Cl)cc3)c(C)s2)ccc1OCC(=O)Nc1ccc(F)cc1,99*,0,-1,127*,77*,18*,71*,109*
